Sampled rows, rich in hits. Any-hit rate of the full collection: about 5.3%.
FAK inh – FAK kinase inhibitors, primary screen, biochemical; Focal adhesion kinase 1 (Homo sapiens), Q05397; biochemical FAK kinase activity assay; inhibition, %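 (tested at 7 µM)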; 97,000 compounds, 0.84% hits; AID 727, 2007;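 also: 0% = DMSO and 100% = reference compound high control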
Rev-RRE block – HIV-1 Rev-RRE binding inhibitors, primary screen, biochemical, FRET, protein-RNA interaction | inhibition, % at 8 µM | Rev peptide-RRE RNA binding | 97,000 compounds, 0.79% hits;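 active = inhibition above the screen-wide mean plus 3 SD, cut at about 35% in these data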;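 also: 0% = median DMSO wells and 100% = median Neomycin B control wells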
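System: Cy5-labelled duplex RRE RNA binding fluorescein-labelled HIV Rev peptide; Signal: fluorescein-to-Cy5 FRET, 480 nm excitation; Also added: labelled Rev peptide; Compound: one concentration, 8 µM nominal; Buffer or medium: HEPES pH 7.5 salt buffer with EDTA; Read-out: % inhibition of FRET ratio versus controls; Schedule: 5 min preincubation and 15 min binding, 25 °C.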
Cav3 T inh – Cav3.2 calcium influx blockers – cell-based, Fluo-4 calcium fluorescence, FDSS, MLSMR library, primary screen | Voltage-dependent T-type calcium channel subunit alpha-1H (Homo sapiens), O95180 | Cav3.2-expressing cells; stronger effect = lower value | B-score at 10 µM | 100,000 compounds, 4% hits | AID 449739, 2010;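 active = single-dose well whose peak fluorescence ratio is a statistical outlier from its plate by either plate-standardised score or position-corrected B-score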
PLK1 kinase inh – human PLK1 kinase inhibitors, primary screen, biochemical, TR-FRET | 97,000 compounds, 0.53% hits | inhibition, % at 10 µM | recombinant PLK1 kinase, TR-FRET peptide phosphorylation | Serine/threonine-protein kinase PLK1 (Homo sapiens), P53350;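 active = inhibition of 50% or more in the single-concentration screen; inactive = inhibition below 50%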;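 also: 0% = DMSO max control and 100% = H-89 dihydrochloride min control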
Target sequence (P53350 whole entry, looked up): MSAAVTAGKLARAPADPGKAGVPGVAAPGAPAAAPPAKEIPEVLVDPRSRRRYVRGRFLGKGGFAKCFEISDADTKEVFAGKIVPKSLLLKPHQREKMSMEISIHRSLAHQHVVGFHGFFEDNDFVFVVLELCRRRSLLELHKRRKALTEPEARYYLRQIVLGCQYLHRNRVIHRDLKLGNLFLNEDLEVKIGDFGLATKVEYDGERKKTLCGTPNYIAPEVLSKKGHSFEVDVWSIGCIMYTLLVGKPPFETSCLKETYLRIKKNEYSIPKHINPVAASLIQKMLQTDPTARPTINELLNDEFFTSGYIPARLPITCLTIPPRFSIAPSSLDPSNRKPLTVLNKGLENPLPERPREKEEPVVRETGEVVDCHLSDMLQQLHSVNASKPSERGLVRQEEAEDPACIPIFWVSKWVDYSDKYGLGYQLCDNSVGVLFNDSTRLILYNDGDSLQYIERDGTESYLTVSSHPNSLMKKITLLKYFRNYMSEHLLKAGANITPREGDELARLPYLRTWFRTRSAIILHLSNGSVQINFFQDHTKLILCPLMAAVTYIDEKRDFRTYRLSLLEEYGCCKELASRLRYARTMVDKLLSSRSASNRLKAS
Plk1 PBD FP – Plk1 polo box domain binding inhibitors, primary screen, biochemical, fluorescence polarization; 97,000 compounds, 0.13% hits; inhibition, %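 (tested at about 20 µM)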; Serine/threonine-protein kinase PLK1 (Homo sapiens), P53350; AID 693, 2007; Plk1 PBD phosphopeptide binding; in the data active = inhibition above about 34%, passing the limit was not always enough
EphB4 antag – EphB4-ephrin-B2 interaction antagonists, primary screen, biochemical, TNYL-RAW peptide probe, fluorescence polarization | 97,000 compounds, 0.15% hits | AID 720, 2007 | EphB4 LBD / TNYL-RAW-Alexa532 peptide | inhibition, % at 7 µM;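 active = inhibition above the screen-wide mean inhibition plus 3 SD, cut at about 15% in these data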;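 also: 0% = DMSO wells and 100% = excess unlabeled TNYL-RAW peptide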
FAK inh confirm – FAK kinase inhibitors, retest, confirmation, biochemical | shares compounds with FAK inh | FAK kinase biochemical inhibition assay | inhibition, % at 7 µM | 750 compounds, 28% hits
Active calls of the source: *; / = not tested or not shown. Rule as the data show it, unless noted: active = inhibition above about 19%; inactive = the rest.

SMILES	FAK inh	Rev-RRE block	Cav3 T inh	PLK1 kinase inh	Plk1 PBD FP	EphB4 antag	FAK inh confirm
CCC(C)N(C(=O)Cn1nnc2ccccc21)C(C(=O)Nc1ccc(F)cc1)c1cccc(OC)c1 (centres undefined)	-4.1	7.8	-1.87	0.7	17.1	6.9	/
CCOC(=O)C1=C(c2ccccc2)OC(N)=C(C#N)C1c1cccs1 (centres undefined)	25.8*	16.9	-1.43	-10.0	-25.9	2.0	20.0*
O=C1c2ccccc2C(=O)c2c(NCc3cccnc3)cccc21	27.7*	-33.2	-0.629	-3.6	-11.3	5.8	11.2
COc1ccc(-c2cc3ccccc3oc2=O)cc1NC(=O)c1ccc(Br)o1	65.1*	0.6	-0.619	-11.3	-2.3	-1.9	59.5*
COc1ccc(C(=O)N2CCC(=O)N(C(CO)Cc3ccccc3)CC2)cc1 (centres undefined)	/	/	0.0717	/	/	/	/
O=C1Cc2ccccc2C(=O)N1Cc1ccccc1	53.8*	4.5	0.694	-1.6	-7.8	1.0	28.2*
O=C(NC(=S)N(CCCCO)C1CCCCC1)c1sc2ccccc2c1Cl	-5.6	4.8	-1.72	-9.6	-4.4	3.8	/
Cc1ccc2nsnc2c1S(=O)(=O)Nc1cccc2nsnc12	71.0*	-0.1	-0.198	-12.4	28.2	1.7	47.7*
Cc1c(-c2ccc(Cl)cc2)oc(=O)c2c(N)n(-c3ccccc3)nc12	24.1*	5.9	0.629	-28.7	26.7	3.5	13.9
CN(C)S(=O)(=O)c1ccc(C(=O)N2CCCC2c2nc3ccccc3s2)cc1 (centres undefined)	5.7	6.0	1.27	-12.8	-19.8	4.0	/
CCCNC(=O)c1cc2nc(-c3ccccc3)cc(C(F)(F)F)n2n1	-0.2	0.6	0.597	-10.5	3.2	-0.4	/
Cc1ccc(Cn2c3ccccc3c3cn[nH]c(=O)c32)cc1	/	/	0.391	/	/	/	/
CC(=O)NC(c1cccc([N+](=O)[O-])c1)c1c(OC(C)=O)ccc2ccccc12 (centres undefined)	1.8	-1.1	-0.449	-11.7	-8.6	-6.5	/
O=C1c2ccccc2C(=O)C1c1ccncc1	25.1*	7.6	-0.172	11.3	-20.6	4.9	7.4
COc1nnc(-c2ccc(N3CCCCC3)c(NC(C)=O)c2)c2ccccc12	20.3*	8.9	1.11	-2.6	-13.9	-2.6	19.5*
CCOc1ccc(-n2cc(C(=O)Nc3cccc(C)n3)c3cc(OC)c(OC)cc3c2=O)cc1	3.6	2.0	-0.0171	-9.4	8.7	1.5	/
Cc1nnc(NC(=O)CSc2nc(C(C)C)nc3ccccc23)s1	46.1*	-3.3	1.7	-1.4	19.6	0.9	22.8*
CCO[C@H]1OC(C(=O)NCc2ccccc2)=C[C@@H](C2CC2)[C@@H]1CCCO	/	/	-0.255	/	/	/	/
CCc1nc(SCC(=O)NNC(=O)C(C)C)c2ccccc2n1	41.8*	-2.2	0.446	-9.3	18.1	-4.7	18.8
O=C(O)c1ccccc1OCCOCCOc1ccccc1C(=O)O	38.4*	4.9	0.0358	-12.4	5.0	0.6	33.6*
N#Cc1nc(-c2ccccc2)oc1NCc1ccco1	20.6*	10.3	-2.71	3.0	-6.4	11.2	10.9
CN=C1S/C(=C\c2cc(C)n(-c3ccccc3F)c2C)C(=O)N1C	20.9*	0.1	-2.06	-2.6	-4.3	-5.5	4.8
CCOc1cc(CNc2ccc3c(c2)CCC3)ccc1OC	5.8	4.1	-0.535	-11.8	1.5	8.6	/
CCCCCc1cc(=O)oc2c(C(CCN(CC)CC)c3cc(OC)c(OC)c(OC)c3)c(OC)cc(OC)c12 (centres undefined)	/	/	-0.516	/	/	/	/
CC(C)CN(C(=O)COC(=O)c1cc2c(s1)CCC2)C1CCS(=O)(=O)C1 (centres undefined)	30.1*	-0.5	-0.0608	-0.9	-19.4	7.0	8.6
SMILES	FAK inh	Rev-RRE block	Cav3 T inh	PLK1 kinase inh	Plk1 PBD FP	EphB4 antag	FAK inh confirm
CC(C)(CS(=O)(=O)[O-])NC(=O)CC[N+](C)(C)CCO	28.3*	16.1	0.609	-3.9	-6.4	3.9	6.1
COc1ccc(-n2c(NC(=O)c3ccco3)c(C#N)c3nc4ccccc4nc32)cc1	20.9*	37.0*	-3.16	-7.3	11.6	-0.8	-3.8
CC1(O)C(=O)C=C2C=C(c3ccc(C#N)cc3)OC=C2C1=O (centres undefined)	/	/	-0.409	/	/	/	/
COc1ccccc1-n1c(CNc2ccc(F)cc2)nnc1SCC(=O)Nc1cc(C)on1	-0.9	11.5	-0.393	-5.9	11.2	3.3	/
Cc1cc(C)n(-c2c(F)c(F)c(CO)c(F)c2F)n1	-1.6	7.4	0.792	-11.1	-30.4	13.2	/
O=C(Nc1ccc(-c2nc3ccc(NC(=O)c4cccs4)cc3[nH]2)cc1)c1cccs1	53.4*	1.2	0.259	-10.3	-11.1	1.8	46.9*
Cc1ccccc1-n1c(SCc2ccccn2)nc2n[nH]c(C)c2c1=N	30.2*	9.8	0.744	9.9	-4.2	6.1	9.9
CCn1c(C(=O)NCc2cccnc2)cc2sc(Cl)cc21	6.2	6.9	/	2.1	7.7	3.9	/
COc1ccc2c(c1)CCc1c(C(=O)Nc3ccn(Cc4ccc(C)cc4)n3)noc1-2	25.5*	3.7	0.2	-3.5	7.5	-12.0	-1.0
O=C(N/N=C/c1ccncc1)c1cc2c(ccc3ccccc32)o1	52.1*	3.5	/	-12.4	-6.8	6.3	17.3
Cc1c(CNC(=O)c2cnn3c2NC(c2ccc(Br)cc2)CC3C(F)(F)F)cnn1C (centres undefined)	3.5	6.3	-0.467	0.5	-11.1	11.1	/
CCOc1ccc2[nH]c(=O)c(CN(Cc3nnnn3Cc3ccco3)C3CCCCC3)cc2c1	38.6*	60.1*	-0.0478	-0.4	-16.4	6.3	0.0
CC1=NN(C(=O)c2ccc(Cn3nc(C)cc3C)o2)C(O)(C(F)(F)F)C1 (centres undefined)	-3.0	1.7	0.446	-1.8	-4.0	4.3	/
Brc1ccc(-c2noc3c2-c2nc(C4CCCCC4)sc2CC3)cc1	/	/	-0.172	/	/	/	/
O=C(CNC(=O)c1ccco1)OCC(=O)c1ccc2c(c1)CCCC2	26.9*	-1.1	-0.14	-18.8	-33.4	-14.6	-2.8
Cc1c(C)n(C)c2ccc(C(=O)Nc3cccc4ccccc34)cc12	0.6	-5.1	-2.26	-9.5	-37.3	1.6	/
O=C(CN(Cc1cccs1)C(=O)CSc1nnc(COc2ccccc2)o1)NC1CCCCC1	0.4	4.4	-0.224	-14.3	15.4	-2.6	/
CCN(CC)c1ccc(NC(=O)COC(=O)c2ccc3ccccc3n2)cc1	-1.4	1.4	-0.301	-7.8	-5.0	4.4	/
CNc1cccccc1=S	43.6*	-15.4	-1.62	-14.2	20.9	-8.7	0.8
